Source: PubChem BioAssay
Only some compounds are listed: those with a hit (about 0.62% of all), similar ones and a draw of the others.
TNAP inh no acc – inhibitors of human TNAP without phosphate acceptor; P05186; purified TNAP, CDP-star luminescence, 30 min; inhibition, % at 20 µM; actives 0.26% (n = 200,000); AID 1012;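 active means tissue-nonspecific alkaline phosphatase inhibition above about 50% at 20 µM in the single-dose screen, limit read from the data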;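 further: 0% = DMSO negative control and 100% = EDTA positive control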
Target sequence (P05186 whole entry, looked up): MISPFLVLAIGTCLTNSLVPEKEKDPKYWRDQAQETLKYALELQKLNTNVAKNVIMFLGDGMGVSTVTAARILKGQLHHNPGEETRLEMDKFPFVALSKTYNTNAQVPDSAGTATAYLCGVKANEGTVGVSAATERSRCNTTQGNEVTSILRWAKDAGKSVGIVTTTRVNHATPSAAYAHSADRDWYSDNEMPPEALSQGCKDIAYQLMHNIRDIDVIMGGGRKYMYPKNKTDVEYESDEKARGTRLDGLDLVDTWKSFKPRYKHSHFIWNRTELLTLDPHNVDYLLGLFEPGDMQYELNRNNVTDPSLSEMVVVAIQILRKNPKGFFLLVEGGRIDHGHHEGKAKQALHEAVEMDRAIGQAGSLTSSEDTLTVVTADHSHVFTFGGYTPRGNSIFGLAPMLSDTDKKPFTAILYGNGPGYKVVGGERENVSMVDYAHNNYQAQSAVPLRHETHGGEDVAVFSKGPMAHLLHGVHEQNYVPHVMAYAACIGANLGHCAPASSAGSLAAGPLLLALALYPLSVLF
PMI act hi M6P – increases human PMI activity with near-saturating mannose 6-phosphate | coupled PMI enzyme assay, resazurin fluorescence, 20 min; hits give high values; 1 = untreated enzyme, 0 = substrate-free blank | activation factor at 20 µM | actives 0.34% (n = 190,000) | AID 1216;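 active means activation factor of 2 or more at 20 µM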
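Test system: human PMI in coupled enzyme assay; Input: PMI at 15 ng/mL final; Medium: HEPES buffer, pH 7.4; Schedule: 20 min incubation at room temperature; Technique: resorufin fluorescence at Ex 544/Em 590 nm; Compound: 20 µM single dose; Probe or stimulus: Near-saturating mannose-6-phosphate, 1.0 mM.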
TNAP act hiacc – TNAP (human) activation, high acceptor | 200,000 tested, under 10 active | purified TNAP, CDP-star luminescence, 1 M DEA, 30 min; hits give high values; 0 = EDTA background, 1 = DMSO-only activity | P05186 | activation factor at 20 µM | AID 1136;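 active means activation factor at least 2 at 20 µM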
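system = human TNAP | amount = enzyme diluted 1/800 final | reagent = 100 µM CDP-star substrate | signal = luminescent substrate turnover signal | dosing = one dose, 20 µM | benchmarks = EDTA negative control, DMSO positive control | measure = activation factor | timing = 30 min reaction, room temperature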
PMI act – increases human mannose-6-phosphate isomerase activity; actives 0.005% (n = 190,000); AID 1214; P34949; activation factor at 20 µM; purified human PMI, coupled resazurin fluorescence, 20 min; hits give high values; 1 = vehicle control, 0 substrate-free wells;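 active means activation factor of 2 or more at 20 µM, relative to plate controls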
TNAP inh hi DEA – TNAP (human) inhibition, high acceptor | P05186 | purified TNAP, CDP-star luminescence, 1 M DEA | inhibition, % at 20 µM | actives 0.03% (n = 200,000) | AID 1135;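 active means over 50% inhibition of tissue-nonspecific alkaline phosphatase at 20 µM in the single-dose screen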;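 further: plate controls were DMSO wells for no effect and EDTA-quenched wells as full inhibition for full effect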
An asterisk follows results filed as active.

SMILES	TNAP inh no acc	PMI act hi M6P	TNAP act hiacc	PMI act	TNAP inh hi DEA
O=C(CN1CCN(Cc2ccccc2)CC1)c1ccc(Br)cc1	-1	2.4*	1	1.5	-2
O=C(Nc1ccc2c(c1)nc1n2CCN(Cc2ccccc2)C1)NC1CCCCC1	-19	1.4	1	1.2	-3
Cc1ccc(OCc2nc(-c3cccs3)no2)c([N+](=O)[O-])c1	-5	0.9	1	1	1
Cc1[nH]n(-c2cccc3ccccc23)c(=O)c1/C=N/NC(=O)c1cccc([N+](=O)[O-])c1	51*	1.2	0.9	1.1	12
Cc1ccc(N(CCC#N)C(=O)CN2C(=O)NC(Cc3ccccc3)C2=O)cc1 (centres undefined)	-12	0.9	1.1	1	-7
Nc1nc(CSc2n[nH]c(-c3ccccc3)n2)nc(Nc2ccccc2)n1	90*	0.8	1	0.8	3
O=C(N/N=C\c1cccnc1)c1cc(-c2ccc(Cl)s2)[nH]n1	84*	1	0.8	1	22
COc1ccc(S(=O)(=O)N/N=c2\oc3c(OC)cccc3cc2S(=O)(=O)c2ccc(C)cc2)cc1OC	6	0.9	0.9	0.9	9
CC[n+]1ccc(/C=C/c2ccc(N(C)C)cc2)c2ccccc21	52*	1	0.5	1	54*
CCOc1cc(/C=C2/SC(=S)N(CC3CCCO3)C2=O)ccc1O (centres undefined)	33	0.7	0.5	0.9	52*
Cc1ccc(C)c2nc(N3CCCC3)c(C#N)cc12	-20	2*	1.1	1.1	-8
CCCCCC(=O)NCc1c(C(F)(F)F)nn(C)c1N1CCOCC1	-3	0.9	1	0.8	2
C/C(=N/NC(=O)c1cccc(C)c1)c1c(O)cc(C)oc1=O	-2	1.4	1	1.3	-1
O=C(N/N=C/c1cccc(O)c1)c1cc(-c2ccc3c(c2)OCO3)n[nH]1	95*	1	0.8	0.8	16
Oc1ccc(/C=N/Nc2ccccc2)cc1	-13	2.5*	1	1.6	1
CCOc1ccc(NC(=O)CN2CCN(CC(=O)c3ccc(OCC)cc3)CC2)cc1	-6	2*	1	1.6	0
Fc1ccc(-n2c(CN3CCCCC3)n[nH]c2=S)cc1	3	1	1.1	1	-6
Cc1cc(Br)ccc1SCC(=O)OCC(=O)Nc1ccccc1C#N	-6	1	1	1	0
Cc1ccc(/C=N/Nc2ccc(C(=O)O)cc2)o1	-14	1.1	1	1.1	-5
Cn1c(=S)[nH]c2ccccc21	9	1.1	1	1.1	-4
CC1=NN(c2ccc(N)cc2)C(=O)C1	-24	2*	1	1.6	-4
N#Cc1c(NC(=S)NC(=O)c2ccccc2)sc2c1CCN(CCc1ccccc1)C2	10	2.2*	0.9	1.6	12
CCOC(=O)N1CCC2(CC1)C(C#N)=C(N)Oc1n[nH]c(C)c12	-12	1.1	1	1.1	-4
Cc1cc(C)c2c(-n3cccc3)nn(C)c2n1	-2	1	1	0.9	-4
c1ccc(-c2n[nH]c(-c3ccccn3)n2)cc1	67*	0.9	1	0.9	-4
SMILES	TNAP inh no acc	PMI act hi M6P	TNAP act hiacc	PMI act	TNAP inh hi DEA
CCC(O)CC(C(=O)NNc1ccccc1)C(=O)NNc1ccccc1 (centres undefined)	-12	2.8*	1.1	1.8	-7
CCOC(=O)c1c2c3c(c(Cl)ccc3[nH]c1=O)C(=O)c1ccccc1-2	-4	2*	0.9	1.6	8
O=C(O)c1ccccc1-c1ccccc1C(=O)NNc1ccccc1	-11	2.9*	1.1	1.7	-5
NC(=S)NNc1c(F)c(F)c(F)c(F)c1F	-2	1.3	1	1.4	1
CC(C)C(=O)N1CCc2cc(-c3csc(N)n3)ccc21	-7	2.1*	1	1.7	0
NNc1ccccc1C(F)(F)F	-26	3.1*	1	2*	-3
Cc1ncc(CO)c(/C=N/NC(=O)c2cc(Br)ccc2O)c1O	58*	1.1	1	0.9	4
N#Cc1c(NC(=O)CSc2nnc(-c3ccncc3)n2CC2CCCO2)sc2c1CCCC2 (centres undefined)	29	0.9	0.5	1	51*
O=C1N=c2ccccc2=C1c1sc(Nc2ccc(O)cc2)nc1O	82*	1	0.6	1	44
CC1CCCN(CCCOc2ccccc2-c2ccccc2)C1 (centres undefined)	-14	1.1	1.1	1.1	-8
CC(C)Cc1nc(SCC(=O)Nc2ccc(S(N)(=O)=O)cc2)n[nH]1	37	1	1	1	0
Cc1ccc(N/N=C/c2c(O)cc(C)oc2=O)cc1	-9	2.2*	1	1.4	-4
CC[n+]1c(/C=C(\C)SC)sc2ccccc21	-7	2*	1	1.5	-3
N#Cc1c(NC(=O)CSc2nnc(-c3ccccc3O)n2-c2ccccc2)sc2c1CCCC2	-2	1.1	1	1	-2
Cc1ccccc1C(=O)Nc1ccc(C(=O)N/N=C/c2ccc(O)c(Br)c2)cc1	-9	0.8	1	0.8	-4
O=c1c2c3c(sc2n2cnnc2n1Cc1ccccc1)CN(Cc1ccccc1)CC3	-4	2*	1	1.5	3
COc1cc(CCN2C(=O)N[C@@H](c3cccc(C(F)(F)F)c3)C(C(C)=O)=C2C)cc(OC)c1OC	-2	2*	1	1.6	1
COc1ccc(/C(C)=N/Nc2ccc(F)cc2F)c(O)c1	-4	2.5*	1	1.7	0
CO/N=C\c1cc(C(=O)c2ccc(Cl)cc2Cl)cn1C	-11	0.8	1	0.8	-5
O=C(N/N=C/c1ccc2c(c1)OCO2)c1ccc(COc2cccc3cccnc23)cc1	-10	0.9	1	0.9	-3
O=C(O)c1cccc(Cn2c(Cl)c(/C=N/Nc3ccccc3)sc2=O)c1	-6	2.5*	1	1.6	3
O=C(N/N=C/c1ccccc1C(=O)O)c1cc(-c2ccc3c4c(cccc24)CC3)n[nH]1	74*	0.9	1	1	-2
CCOC(=O)c1n[nH]c2ccccc12	58*	1	1	1	-2
CSc1nc(-c2ccc(Cl)cc2)nn1S(=O)(=O)c1ccc(Cl)cc1	0	1.1	1	1.2	0
Cc1ccc(CNC(=O)CN(C)S(=O)(=O)c2cccs2)cc1	-2	1	1	1.1	-4
CCSc1oc(-c2ccco2)nc1S(=O)(=O)c1ccc(F)cc1	-7	1.6	1	1.2	-5
COc1ccc(S(=O)(=O)N(C)C)cc1NCC(=O)Nc1cccc(C#N)c1	-7	0.9	1	1	-1
